Measurements of several laboratories.
Compare with care: the assays were run in different laboratories.
Observed: metabolic stability

SMILES | system | setting | endpoint | result
CCOc1ccc2ccc(=O)oc2c1 | male CD-1 mouse, hepatocytes | 1 µM | hepatocyte CLint | > 46.2 µL/min/10⁶ cells
CC1(CN)CCN(c2cnc3c(Sc4ccncc4Cl)n[nH]c3n2)CC1 | mouse, liver microsomes | – | scaled CLint | 8.71 mL/min/kg
O=c1ccc2cc(O)ccc2o1 | mouse, liver microsomes | – | microsomal CLint | 10.2 mL/h/mg
Cc1ccc(Cn2cc(C(=O)NN)c(=O)c3cc(Oc4ccccc4)ccc32)cc1 | male CD-1 mouse, liver microsomes | 1 µM | microsomal CLint | < 0.696 mL/h/mg
O=C(O)Cc1ccccc1Nc1c(Cl)cccc1Cl | mouse, liver microsomes | – | scaled CLint | 90.3 mL/min/kg
O=c1ccc2ccc(O)cc2o1 | mouse, liver microsomes | – | scaled CLint | 3050 mL/min/kg
CC(C)Oc1ccc(S(=O)(=O)c2ccc(Oc3cc(OCC(N)=O)c(C(=O)C(Cl)Cl)cc3[N+](=O)[O-])cc2)cc1 | mouse, liver microsomes | – | microsomal CLint | 11.8 mL/h/mg
CCN(CCN)c1ccc(Nc2cc(NC3CC3)n3ncc(C#N)c3n2)cc1-n1cnnc1 | male CD-1 mouse, hepatocytes | 1 µM, serum-free | scaled CLint | < 32 mL/min/kg
